High-throughput results: PubChem BioAssay, Sanford-Burnham Center for Chemical Genomics
Most compounds without a hit are left out; they make up all but 1.9% or so of the library.
CSN deneddyl inh – inhibitors of human CSN-mediated cullin deneddylation; Q92905; Purified CSN, SCF-Nedd8-OG deneddylation, fluorescence polarization; inhibition, % at 12.5 µM; hit rate 0.38% among 360,000; AID 651999;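 active = pattern-corrected inhibition above about 35%, with an unprinted fluorescence ratio check between 0.5 and 1.5, limit read from the data, passing the limit was not always enough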
Target sequence (Q92905 whole entry, looked up, one chain of several): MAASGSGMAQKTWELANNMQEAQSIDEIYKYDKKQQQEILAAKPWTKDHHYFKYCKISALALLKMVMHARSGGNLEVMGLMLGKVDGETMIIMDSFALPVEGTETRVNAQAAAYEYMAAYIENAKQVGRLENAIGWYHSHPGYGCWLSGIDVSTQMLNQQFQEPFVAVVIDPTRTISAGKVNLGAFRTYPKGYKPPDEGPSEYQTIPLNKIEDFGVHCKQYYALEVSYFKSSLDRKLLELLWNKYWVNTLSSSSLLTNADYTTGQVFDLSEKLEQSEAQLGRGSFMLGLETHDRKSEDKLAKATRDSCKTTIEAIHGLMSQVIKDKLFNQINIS
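Assay system: purified human Csn5 enzyme expressed in HEK293T cells; measure: % inhibition; also added: SCFSkp2-Nedd8OG substrate at 10 nM final; technique: fluorescence polarization; times: reaction 90 min, room temperature; medium: Tris buffer pH 7.5, NaCl, DTT, Tween-20, trehalose, ovalbumin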
LMPTP inh – blocks human LMPTP phosphatase; AID 651560; recombinant LMPTP-A, OMFP fluorogenic substrate, fluorescence intensity; inhibition, % at 20 µM; P24666; hit rate 0.22% among 360,000;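 active = compounds that cut the enzyme signal by at least half of the control window in the single-dose screen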
Target sequence (P24666 whole entry, looked up): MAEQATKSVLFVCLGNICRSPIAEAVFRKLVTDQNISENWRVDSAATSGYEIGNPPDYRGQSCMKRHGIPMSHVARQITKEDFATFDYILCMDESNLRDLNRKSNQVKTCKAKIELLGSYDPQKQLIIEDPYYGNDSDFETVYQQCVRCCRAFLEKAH
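Assay system: LMPTP-A phosphatase enzyme | Input: 0.625 nM enzyme | Also added: Fluorogenic phosphatase substrate OMFP at 400 µM final | Compound dosing: One test concentration per compound, 20 µM, with 3% DMSO overall | Schedule: 50 min enzyme reaction at room temperature, protected from light | Signal: Fluorescence intensity | Benchmarks: no-enzyme and uninhibited controls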
SUMO1 PPI mod – SUMO1-SIM interaction modulation; P63165; SUMO1 binding to a labelled peptide, TR-FRET, 1 h; inhibition, % at 20 µM; hit rate 0.33% among 360,000; in the data active = inhibition above about 37%
Target sequence (P63165 whole entry, looked up): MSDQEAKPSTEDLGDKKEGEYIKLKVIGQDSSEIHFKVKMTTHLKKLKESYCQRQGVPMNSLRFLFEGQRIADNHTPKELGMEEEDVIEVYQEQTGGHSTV
DNMT1 block – inhibitors of human DNMT1; inhibition (reported as % activation of signal), % at 10 µM; hit rate 0.83% among 360,000; DNMT1 molecular beacon, Hinp1I cleavage, fluorescence; in the data active = inhibition above about 50%
STEP inh – STEP (human) phosphatase inhibition; P54829; recombinant STEP, OMFP fluorogenic substrate, fluorescence; inhibition, % at 20 µM; hit rate 0.25% among 360,000; AID 588621;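 active = inhibition at 20 µM, scaled per plate between control wells, above about 37%, limit read from the data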
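System: isolated STEP enzyme; schedule: 20 min enzyme reaction at room temperature, protected from light; medium: Bis-Tris buffer pH 6.0, 2.5 mM DTT, 0.005% Tween 20; signal: fluorescence, 480/540 nm; dosing: single compound dose of 20 µM, 1% DMSO final; also added: OMFP substrate, 25 µM final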
Scp-1 inhibitor – Scp-1 (human) phosphatase inhibition | Q9GZU7 | inhibition, % at 20 µM | AID 493091 | hit rate 0.88% among 340,000 | Recombinant Scp1, phosphopeptide, malachite green phosphate absorbance;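 active = inhibition above about 50% at 20 µM, limit read from the data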
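Test system: SCP-1 phosphatase catalytic domain, residues 76-261 | Compound dosing: One concentration, 20 µM, with 1.0% DMSO | Schedule: 45 min room-temperature reaction, 5 min colour, 30 min stabiliser | Detection: Absorbance at 630 nm | Read-out basis: % inhibition of SCP-1 phosphate liberation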
Beacon interf DR – counter-screen for DNMT1 inhibitors: spectral interference, dose response; molecular beacon fluorescence; AID 602382; 200 tested, under 10 active; IC50, µM; shares compounds with DNMT1 block; call rule not given here
DNMT1 inh conf – confirmation of human DNMT1 inhibitors; shares compounds with DNMT1 block; DNMT1 molecular beacon HinP1I cleavage, fluorescence; inhibition, % at 10 µM; hit rate 8% among 2,300; AID 602385;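 active = average inhibition of at least 30% in the single-concentration confirmation test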
Beacon interf – counter-screen for DNMT1 inhibitors: spectral interference; DNMT1 molecular beacon spectral interference counterscreen, fluorescence 485/520; hit rate 1% among 2,300; shares compounds with DNMT1 block; activation (fluorescence interference), % at 10 µM;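 active = activation of at least 30% at 10 µM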;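 also: DNMT1 catalytic domain with a HinP1I cleavage step and a FAM/dabcyl DNA beacon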
A number is an active result; n = inactive; x = no result given.

SMILES	CSN deneddyl inh	LMPTP inh	SUMO1 PPI mod	DNMT1 block	STEP inh	Scp-1 inhibitor	DNMT1 inh conf	Beacon interf	others
COc1ccc(-c2cc(C(=O)N(C)CC(=O)Nc3cccc(F)c3)c3ccccc3n2)cc1OC	n	n	n	n	n	x	x	x
Cc1ccc(-c2nnc(Nc3cccc(O)c3)c3ccccc23)cc1S(=O)(=O)NCCO	n	n	n	90	n	n	n	n
CC(=O)N1c2ccc(S(=O)(=O)N(C)CC(=O)Nc3ccccc3C)cc2CC1C (stereo not drawn)	n	n	n	n	n	n	x	x
Cc1ccnc(SCCn2c(N3CC(C)CC(C)C3)nc3c2c(=O)n(C)c(=O)n3C)n1 (stereo not drawn)	n	n	n	n	n	n	x	x
O=S(=O)(c1ccccc1)N1CCN(C(=S)Nc2ccc(Br)cc2)CC1	n	n	n	n	n	n	x	x
COC(=O)c1ccccc1NC(=O)CCS(=O)(=O)c1ccc(Br)cc1	n	n	n	90.5	n	79.8	95.2	n	Beacon interf DR=n
O=C(NCCCN1CCCC1=O)c1ccc(NS(=O)(=O)c2ccc(F)cc2)cc1	n	n	n	n	n	n	x	x
Cc1cc(C(=O)N/N=C/c2ccc(-c3cccc([N+](=O)[O-])c3)o2)n[nH]1	n	n	n	n	n	n	x	x
O=C(Nc1ccc(N2CCCC2)cc1)c1ccccc1F	n	n	n	72	n	n	n	n
CN1CCN(CC(O)COc2ccc(C34CC5CC(CC(C5)C3)C4)cc2)CC1 (stereo not drawn)	n	n	n	n	n	n	x	x
O=C(Nc1ccc(O)c2c(=O)cc(-c3cccc(Cl)c3)oc12)c1ccccc1Cl	n	n	n	54	n	n	n	n
COc1cc2nc(CN3CCN(S(=O)(=O)c4cc(C)ccc4C)CC3)[nH]c(=O)c2cc1OC	n	n	n	92	n	n	n	n
Cc1ccc(CNc2ccc3nnc(-c4ccccc4)n3n2)cc1	38.0	n	n	73.7	n	n	n	n
Cc1nnc(-c2ccco2)c2cn(-c3cccc(Br)c3)nc12	n	n	n	91	n	n	n	n
CN(Cc1nc2ccccc2c(=O)[nH]1)C(=O)c1cccc(NC(=O)c2cccs2)c1	n	n	n	n	n	n	x	x
CCNc1ccc(Br)cc(C(=O)/C=C/c2ccc(Cl)cc2)c1=O	n	n	n	66	n	n	n	n
COCCn1c(-c2ccc(-c3ccc([N+](=O)[O-])cc3Br)o2)nc2c1c(=O)[nH]c(=O)n2CC(C)C	n	n	n	69.8	n	n	n	n
CN1CCC(N2CCN(C3CN(C4CCCCC4)S(=O)(=O)C3)CC2)CC1 (stereo not drawn)	n	n	n	n	n	x	x	x
Cn1c(SCC(=O)c2ccccc2)nnc1-c1ccncc1	n	n	n	n	n	n	x	x
O=C1C(Cl)=C(N2CCCC2)C(=O)N1c1ccc(F)cc1	n	n	n	72	n	n	n	n
Nc1ccc2c3c(cccc13)C(=O)N(c1ccccc1)C2=O	n	n	n	60	n	n	146	115
O=C(O)c1ccc2c(c1)C(=O)/C(=C\c1ccco1)C2=O	n	n	n	80	n	54	n	n
COc1ccc(CCNC(=O)c2cn3ccc(C)cc3n2)cc1OC	n	n	n	n	n	n	x	x
Cc1ccc(-n2c(=O)c3c(c4cc(C)ccc4n3C)n(CC(=O)NCC3CCCO3)c2=O)cc1 (stereo not drawn)	n	n	n	n	n	x	x	x
Cc1cccc(NC(=O)CSc2cc(C)c(C#N)c3nc4ccccc4n23)c1	n	n	n	52	n	n	n	n
SMILES	CSN deneddyl inh	LMPTP inh	SUMO1 PPI mod	DNMT1 block	STEP inh	Scp-1 inhibitor	DNMT1 inh conf	Beacon interf	others
C=CCN(c1nc(C)cc(OC)n1)S(=O)(=O)c1ccccc1	n	n	n	n	n	n	x	x
CCCCCn1nc(C(=O)N(CC(C)C)c2c(N)n(CCCC)c(=O)[nH]c2=O)c2ccccc2c1=O	n	n	n	n	n	n	x	x
Cc1ccc(-c2nnn(CC(=O)Nc3ccc4nn(-c5ccccc5)nc4c3)n2)o1	n	n	n	50.1	n	n	n	n
O=C(c1ccc2c(=O)n3c(nc2c1)CCC3)N1CCN(S(=O)(=O)c2cccc(F)c2)CC1	n	n	n	79	n	n	n	n
Cc1cc(C)cc(NC(=S)NC2CC3CCCC(C2)N3C2CC2)c1 (stereo not drawn)	n	n	n	n	n	n	x	x
C=CCN(c1nc(C)cc(OC)n1)S(=O)(=O)c1ccc(C)cc1	n	n	n	96.7	n	n	n	n
O=C(COC(=O)c1cc(-c2ccco2)nc2ccccc12)NCc1ccc2c(c1)OCO2	n	n	n	76.6	n	n	n	n
O=C(Cc1cn2ccsc2n1)Nc1nc2c(s1)CN(Cc1ccccc1)CC2	n	60.7	n	55.8	n	n	n	n
Cc1cc(=O)n2[nH]c(-c3ccsc3-n3c(C)ccc3C)cc2n1	n	n	n	67	n	n	n	n
COC(=O)/C(C#N)=C/c1c(Oc2cccc(C)c2C)nc2ccccn2c1=O	n	n	n	n	n	n	x	x
Nc1cc(S(=O)(=O)O)cc([N+](=O)[O-])c1O	n	n	n	66	n	n	72	n	Beacon interf DR=n
OC(c1ccccc1)C(Nc1ccccn1)c1ccccc1 (stereo not drawn)	n	n	n	55	n	n	n	n
Cc1ccc(C)c(NC(=S)N2CCC(C(=O)c3ccc(F)cc3)CC2)c1	n	n	n	n	n	x	x	x
CC(C)(C)NC(=O)COC(=O)c1ccccc1C(=O)c1ccccc1	n	n	n	n	n	n	x	x
COC(=O)C1CCN(C(=O)c2cc(-c3ccco3)nc3ccccc23)CC1	n	n	n	85.8	n	69.5	49.8	n	Beacon interf DR=n
CCOc1ccc(/C=C2\SC(=S)N(CC(=O)Nc3ccccn3)C2=O)cc1	n	n	n	n	n	n	x	x
CCOc1cc(/C=C2\C(=O)NN(c3ccccc3)C2=O)cc([N+](=O)[O-])c1O	n	n	n	68	n	n	n	n
CCn1c(CC(=O)Nc2ccccc2F)nnc1SCC(=O)N1CCN(c2ccccc2)CC1	n	n	n	77	n	n	n	n
O=C(/C=C/c1ccco1)NC1CCCC1	n	n	n	n	n	n	x	x
Cc1cc2nc3c(=O)n(CCc4ccccc4)c(=O)[nH]c3nc2cc1N	n	n	n	63	n	n	65	90
Cc1cc(NC(=O)C(C)SCC(=O)N(C)CC(=O)Nc2ccccc2Br)no1 (stereo not drawn)	n	n	n	n	n	n	x	x
O=C(N=Nc1c(O)[nH]c2ccc(Br)cc12)c1cc(-c2cccs2)nc2ccccc12	n	n	n	65	n	n	n	n
COc1ccc(-c2noc(CCC(=O)N3CCC(c4cc(C)ccc4C)CC3)n2)cc1	n	n	n	n	n	n	n	n
